Measurements of several laboratories.
Target: Death-associated protein kinase 1 (DAPK1, Homo sapiens, UniProt P53355)

N#Cc1ccc(Nc2ccc3[nH]c(=O)[nH]c3c2)c(Cl)c1  remaining binding (cell-free assay, competition with immobilised ligand; 1 µM): 100%
O=C(Nc1cnn(-c2csc(C(=O)NC3COC3)c2)c1)Nc1c(F)cccc1Cl  remaining activity (enzyme activity, inhibitor; 5 µM): 98.9%
Cc1ncc([N+](=O)[O-])n1C(=NO)c1ccccc1C(F)(F)F  inhibition (enzyme activity, inhibitor; 10 µM): 16.5%
CN(C)C1CCN(CC#Cc2nn(C3CCCC3)c3nc(NCc4ccccc4)ncc23)C1 (centres unmarked)  inhibition (enzyme activity, inhibitor, FRET; 1 µM): -2%
CN(C)c1ncnc(-c2ccc3nc(Nc4cc(CN5CCN(C(=O)CC(F)(F)F)CC5)ccn4)[nH]c3c2)c1Cl  remaining binding (cell-free assay, competition with immobilised ligand; 1 µM): 100%
CCCS(=O)(=O)Nc1ccc(F)c(C(=O)c2c[nH]c3ncc(-c4ccc(Cl)cc4)cc23)c1F  inhibition (enzyme activity, inhibitor; 1 µM): < 10%
CS(=O)(=O)CCNCc1ccc(-c2ccc3ncnc(Nc4ccc(OCc5cccc(F)c5)c(Cl)c4)c3c2)o1  remaining signal (cell-free assay; 0.5 µM): 107%
CC(C)(C)c1nc(-c2cccc(NS(=O)(=O)c3c(F)cccc3F)c2F)c(-c2ccnc(N)n2)s1  remaining activity (enzyme activity, inhibitor, radiometric; 1 µM): 75%
Nc1ncnc2occ(-c3ccc(NC(=O)Nc4cc(C(F)(F)F)ccc4F)cc3)c12  remaining signal (cell-free assay, inhibitor; 20 µM): 29%
COc1cc(Nc2cnc(C#N)c(O[C@H](C)CN(C)C)n2)ncc1-c1cnn(C)c1  remaining activity (enzyme activity, inhibitor, radiometric; 1 µM): 95%
CCC(=O)N[C@H]1CC[C@@H](C(=O)N(C)c2ccc(-c3nc4ccccc4o3)cc2)C1  remaining binding (cell-free assay, competition with immobilised ligand; 1 µM): 96%
Oc1cccc(-c2nc(N3CCOCC3)c3oc4ncccc4c3n2)c1  remaining activity (enzyme activity, inhibitor; 10 µM): 30%
COc1cc(-c2cn(C3CCc4ccccc4N(CC(F)(F)F)C3=O)nn2)ccc1-n1ccc(C)n1 (centres unmarked)  remaining binding (cell-free assay, competition with immobilised ligand; 1 µM): 79%
Cc1ccc(Nc2nccc(N(C)c3ccc4c(C)n(C)nc4c3)n2)cc1S(N)(=O)=O  inhibition (enzyme activity, inhibitor; 0.3 µM): 16%
O=C1Nc2ccc(Cl)cc2C1=Cc1cc(Cl)c(O)c(Cl)c1  remaining signal (cell-free assay; 0.5 µM): 90%
CNC(=O)c1cc(Oc2ccc(NC(=O)Nc3ccc(Cl)c(C(F)(F)F)c3)cc2)ccn1  inhibition (enzyme activity, inhibitor; 0.3 µM): 16%
COc1cc(/C=C/C(=O)CC(=O)/C=C/c2ccc(O)c(OC)c2)ccc1O  activity vs control (enzyme activity, inhibitor; 1 µM): 93%
O=C(Nc1cccnn1)N1CC(C/C=C/c2cncc(Oc3ccc(C(F)(F)F)cn3)n2)C1  remaining binding (cell-free assay, competition with immobilised ligand; 1 µM): 98%
Cc1ccc(C(=O)Nc2ccc(CN3CCN(C)CC3)c(C(F)(F)F)c2)cc1C#Cc1cnc2cccnn12  remaining activity (enzyme activity, inhibitor; 23.5 nM): 95%
CN1CC(Oc2cnc(C#N)cc2-c2ccn3nc(NC(=O)C4CC4)cc3c2)C1  inhibition (enzyme activity, inhibitor; 1 µM): 1%
CC(=O)Nc1c(C(C)=O)c(=O)n(C)c2nc(-c3ccc(Cl)cc3Cl)c(-c3ccc(Cl)cc3)cc12  remaining binding (cell-free assay, competition with immobilised ligand; 1 µM): 100%
N#CCCc1ccc2c(c1)-c1[nH]c3ccc([N+](=O)[O-])cc3c1CC(=O)N2  remaining signal (cell-free assay; 0.5 µM): 96.5%
CS(=O)(=O)N1CCCC(NC(=O)[C@H](CCC2CCCCC2)NC(=O)c2ccc(CNc3ncnc4c3nnn4-c3ccccc3)cc2)C1 (some centres unmarked)  remaining binding (cell-free assay, competition with immobilised ligand; 0.1 µM): 92%
O=C1NC(=O)c2cc(Nc3ccc(F)cc3)c(Nc3ccc(F)cc3)cc21  remaining signal (cell-free assay; 0.5 µM): 81.3%
FC(F)(F)Oc1cccc(-c2cnc3ccc(-c4ccncc4)nn23)c1  activity vs control (enzyme activity, inhibitor, radiometric; 5 µM): 91%
CCCCN(CCCC)C(=O)CN1C[C@H](c2cc(OC)c3c(c2)OCO3)[C@@H](C(=O)O)[C@@H]1CC(C)(C)CCC  remaining binding (cell-free assay, competition with immobilised ligand; 1 µM): 100%
